Reference: ChEMBL document CHEMBL1641374, “Synthesis of antiproliferative flavones from calycopterin, major flavonoid of Calycopteris floribunda Lamk” (Bioorg Med Chem, 2011)
Blank lines part the entries; values can stand above or below the compound they belong to. Calls of active or inactive are those of the source. No cut-off for these calls is given here.

Legend:
[1] = test system: KB; test: Cytotoxicity against human KB cells after 72 hrs by MTS assay; type: functional, cell-based
[2] = test system: KB; test: Cytotoxicity against human KB cells at 10^-6 M after 72 hrs by MTS assay; type: functional
In short: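 KB cells in D-MEM with 10% FCS were seeded at 600 cells/well and dosed 24 h later with flavone at 10^-6 M in DMSO. Controls received DMSO at 1% final. After 72 h, MTS was added for 3 h at 37 °C and A490 read in triplicate. Growth inhibition (%) = (1 − OD treated/OD control)×100.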

[3] = test system: HL-60; test: Induction of apoptosis in human HL60 cells assessed as early apoptosis cells at 200 nM after24 hrs by annexin-V-PE/7-AAD staining (reference value: 2.6%); type: functional
[4] = test system: HL-60; test: Induction of apoptosis in human HL60 cells assessed as viable cells at 200 nM after 48 hrs by annexin-V-PE/7-AAD staining (reference value: 97.4%); type: functional; details: HL-60, 48 h, read-out: Activity
[5] = test system: HL-60; test: Induction of apoptosis in human HL60 cells assessed as late apoptosis cells at 200 nM after24 hrs by annexin-V-PE/7-AAD staining (reference value: 0.2%); type: functional
[6] = test system: HL-60; test: Induction of apoptosis in human HL60 cells assessed as viable cells at 200 nM after24 hrs by annexin-V-PE/7-AAD staining (reference value: 97.2%); type: functional; details: read-out: Activity
[7] = test system: HL-60; test: Induction of apoptosis in human HL60 cells assessed as early apoptosis cells at 200 nM after 48 hrs by annexin-V-PE/7-AAD staining (reference value: 2.5%); type: functional
[8] = test system: HL-60; test: Induction of apoptosis in human HL60 cells assessed as late apoptosis cells at 200 nM after 48 hrs by annexin-V-PE/7-AAD staining (reference value: 0.1%); type: functional
[9] = test system: HL-60; test: Induction of apoptosis in human HL60 cells assessed as induction of caspase 3/7 activation at 100 uM; type: functional, cell-based
In short: (§1)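 HL60 cells (20,000/well) were treated 24 and 48 h with compounds in DMSO. Vehicle and doxorubicine served as controls. Fluorescence (ex 360/em 465 nm) was followed over 3 h.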

[10] = organism: Ovis aries; test: Inhibition of sheep brain tubulin polymerization after 5 mins
In short: (§2)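 Sheep brain microtubule proteins were purified by two assembly/disassembly cycles (37 °C/0 °C) in 100 mM MES pH 6.6, 1 mM EGTA, 0.5 mM MgCl2. Polymerization rate was followed by turbidity at 350 nm, with deoxypodophyllotoxin as reference. Compounds were tested at ~2×10^-5 M for % inhibition, with IC50 determined for selected compounds.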

[11] = test system: HL-60; test: Induction of apoptosis in human HL60 cells assessed as induction of caspase 3/7 activation at 100 uM relative to control; type: functional; in short: as §1
[12] = Inhibition of sheep brain tubulin polymerization at 2x10'-5 M after 5 mins; set-up: species or system Ovis aries; in short: as §2
[13] = test system: KB; test: Induction of cell cycle arrest in human KB cells assessed as accumulation at G0/G1phase at 50 nM after 24 hrs by propidium iodide staining-based flow cytometry (reference value: 72.9%); type: functional
[14] = test system: HL-60; test: Induction of apoptosis in human HL60 cells assessed as late apoptosis cells at 50 nM after 48 hrs by annexin-V-PE/7-AAD staining (reference value: 0.1%); type: functional
[15] = test system: KB; test: Induction of cell cycle arrest in human KB cells assessed as accumulation at G2/M phase at 50 nM after 48 hrs by propidium iodide staining-based flow cytometry (reference value: 13.8%); type: functional
[16] = test system: PC-3; test: Cytotoxicity against human PC3 cells after 72 hrs by MTS assay; type: functional, cell-based; details: PC-3, 72 h
[17] = test system: SK-OV-3; test: Cytotoxicity against human SKOV3 cells after 72 hrs by MTS assay; type: functional, cell-based; details: SK-OV-3, 72 h
[18] = Cytotoxicity against human MCF7/R cells after 72 hrs by MTS assay; type: functional, cell-based; details: MCF7R
[19] = test system: KB; test: Induction of cell cycle arrest in human KB cells assessed as accumulation at subG1 phase at 50 nM after 24 hrs by propidium iodide staining-based flow cytometry (reference value: 0.7%); type: functional
[20] = test system: HL-60; test: Induction of apoptosis in human HL60 cells assessed as viable cells at 50 nM after 48 hrs by annexin-V-PE/7-AAD staining (reference value: 97.4%); type: functional; details: HL-60, 48 h, read-out: Activity
[21] = test system: HCT-15; test: Cytotoxicity against human HCT15 cells after 72 hrs by MTS assay; type: functional, cell-based; details: HCT-15, 72 h
[22] = test system: HCT-116; test: Cytotoxicity against human HCT116 cells after 72 hrs by MTS assay; type: functional, cell-based; details: HCT-116, 72 h
[23] = test system: OVCAR-8; test: Cytotoxicity against human OVCAR8 cells after 72 hrs by MTS assay; type: functional, cell-based; details: OVCAR-8, 72 h
[24] = test system: KB; test: Induction of cell cycle arrest in human KB cells assessed as accumulation at S phase at 50 nM after 48 hrs by propidium iodide staining-based flow cytometry (reference value: 18.4%); type: functional
[25] = test system: KB; test: Induction of cell cycle arrest in human KB cells assessed as accumulation at subG1 phase at 50 nM after 48 hrs by propidium iodide staining-based flow cytometry (reference value: 1.2%); type: functional
[26] = test system: KB; test: Induction of cell cycle arrest in human KB cells assessed as accumulation at G2/M phase at 50 nM after 24 hrs by propidium iodide staining-based flow cytometry (reference value: 19.6%); type: functional
[27] = Cytotoxicity against human HL60R cells after 72 hrs by MTS assay; type: functional, cell-based; details: HL-60, 72 h
[28] = test system: K562; test: Cytotoxicity against human K562 cells after 72 hrs by MTS assay; type: functional, cell-based; details: K562, 72 h
[29] = test system: HL-60; test: Induction of apoptosis in human HL60 cells assessed as early apoptosis cells at 50 nM after 48 hrs by annexin-V-PE/7-AAD staining (reference value: 2.5%); type: functional
[30] = test system: HL-60; test: Induction of apoptosis in human HL60 cells assessed as early apoptosis cells at 50 nM after24 hrs by annexin-V-PE/7-AAD staining (reference value: 2.6%); type: functional
[31] = test system: KB; test: Induction of cell cycle arrest in human KB cells assessed as accumulation at S phase at 50 nM after 24 hrs by propidium iodide staining-based flow cytometry (reference value: 6.9%); type: functional
[32] = test system: A549; test: Cytotoxicity against human A549 cells after 72 hrs by MTS assay; type: functional, cell-based; details: A549, 72 h
[33] = test system: HL-60; test: Cytotoxicity against human HL60 cells after 72 hrs by MTS assay; type: functional, cell-based; details: HL-60, 72 h
[34] = test system: HepG2; test: Cytotoxicity against human HepG2 cells after 72 hrs by MTS assay; type: functional, cell-based; details: HepG2, 72 h
[35] = test system: KB; test: Induction of cell cycle arrest in human KB cells assessed as accumulation at G0/G1phase at 50 nM after 48 hrs by propidium iodide staining-based flow cytometry (reference value: 66.6%); type: functional
[36] = test system: HL-60; test: Induction of apoptosis in human HL60 cells assessed as late apoptosis cells at 50 nM after24 hrs by annexin-V-PE/7-AAD staining (reference value: 0.2%); type: functional
[37] = test system: HL-60; test: Induction of apoptosis in human HL60 cells assessed as viable cells at 50 nM after24 hrs by annexin-V-PE/7-AAD staining (reference value: 97.2%); type: functional; details: read-out: Activity
[38] = test system: HL-60; test: Induction of apoptosis in human HL60 cells assessed as induction of caspase 3/7 activation at 100 nM relative to control; type: functional; in short: as §1
[39] = test system: MIA PaCa-2; test: Cytotoxicity against human MIAPaCa2 cells after 72 hrs by MTS assay; type: functional, cell-based; details: MIA PaCa-2, 72 h
[40] = test system: SF-268; test: Cytotoxicity against human SF268 cells after 72 hrs by MTS assay; type: functional, cell-based; details: SF-268, 72 h
[41] = test system: HT-29; test: Cytotoxicity against human HT-29 cells after 72 hrs by MTS assay; type: functional, cell-based; details: HT-29, 72 h

Compound: COc1ccc(-c2oc3c(OC)c(OC)c(O)c(O)c3c(=O)c2OC)cc1N
IC50 [1]: 10000 nM
Activity [2]: 38%

Compound: COc1c(OC)c(O)c2c(=O)c(OC)c(-c3ccc(O)c(C=O)c3)oc2c1OC
Activity [2]: <=13%

Compound: COc1cccc2c1C(=O)c1c(O)c3c(c(O)c1C2=O)C[C@@](O)(C(=O)CO)C[C@@H]3O[C@H]1C[C@H](N)[C@H](O)[C@H](C)O1 [DOXORUBICIN]
Activity [3]: 45.9%
viability at 0.2 µM [4]: 5.2%
Activity [5]: 1.2%
viability at 0.2 µM [6]: 52.8%
Activity [7]: 89.2%
Activity [8]: 5.6%

Compound: COc1ccc(-c2oc3c(OC)c(OC)c(OC)c(O)c3c(=O)c2OC)cc1C=O
Activity [2]: <=13%

Compound: COc1ccc(-c2oc3c(OC)c(OC)c(OC)c(O)c3c(=O)c2OC)cc1CN
Activity [2]: <=13%

Compound: COc1ccc(-c2oc3c(OC)c(OC)c(OC)c(O)c3c(=O)c2OC)cc1CO
Activity [2]: <=13%

Compound: COc1ccc(-c2oc3c(OC)c(OC)c(OC)c(O)c3c(=O)c2OC)cc1[N+](=O)[O-]
Activity [2]: 13%

inhibition [10]: 5%
Compound: COc1ccc(-c2oc3c(OC)c(OC)c(OC)c(OC)c3c(=O)c2OC)cc1N
Activity [9]: inactive
Activity [2]: 17%

Compound: COc1ccc(-c2oc3c(OC)c(OC)c(OC)c(O)c3c(=O)c2OC)cc1N(C)C
Activity [2]: 13%

IC50 [12]: 12000 nM
Compound: COc1ccc(-c2oc3c(OC)c(OC)c(OC)cc3c(=O)c2OC)cc1N
fold change (FC) [11]: 3.1
IC50 [1]: 78 nM
Activity [2]: 84%

Compound: COc1ccc(-c2oc3c(OC)c(OC)c(OC)c(O)c3c(=O)c2OC)cc1CN(C)C
Activity [2]: <=13%

IC50 [12]: 13000 nM
Compound: COc1ccc(-c2oc3c(OC)c(OC)c(OC)c(O)c3c(=O)c2OC)cc1N
Activity [13]: 39.3%
Activity [14]: 2.2%
Activity [15]: 14%
IC50 [16]: > 1000 nM
IC50 [17]: 37 nM
IC50 [18]: 34 nM
Activity [19]: 7.3%
viability at 0.05 µM [20]: 60.1%
IC50 [21]: 12 nM
IC50 [22]: 25 nM
IC50 [23]: 105 nM
Activity [24]: 32%
Activity [25]: 15.5%
Activity [26]: 34.5%
IC50 [27]: 14 nM
IC50 [28]: 9 nM
Activity [29]: 37.6%
Activity [30]: 20.7%
Activity [31]: 19.2%
IC50 [32]: 32 nM
IC50 [33]: 36 nM
IC50 [34]: 81 nM
Activity [35]: 38.5%
Activity [36]: 2.1%
viability at 0.05 µM [37]: 77.1%
IC50 [1]: 25 nM
fold change (FC) [38]: 3.2
IC50 [39]: 33 nM
IC50 [40]: 400 nM
IC50 [41]: 50 nM
Activity [2]: 96%
